Bioassay records as filed in PubChem.
A selection: hits, their analogues and other compounds. The true share with any hit is near 2.7%.
CaV13 ICDI inh = Primary screen for inhibitors of IQ motif and Ca2+-dependent inactivation inhibitor domain binding in CACNA1D, Förster resonance energy transfer in living cells, …; HEK cells, CFP/YFP FRET ICDI-IQ, plate reader, 10 min; percent FRET-ratio fall versus neutral wells; inhibition, % at 12.3 µM; hit rate 0.098% among 340,000;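 active = mean replicate inhibition of at least 30% and at least 1% of replicates passing that level; inconclusive = only one of the two criteria is met; inactive = neither criterion is met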;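 note: 0% = median of the neutral control wells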
AF4-AF9 inh = inhibitors of human MLL-AF4/AF9 interaction; P42568; hit rate 0.47% among 350,000; inhibition, % at 10 µM; AlphaScreen, biotin-AF4 peptide binding to FLAG-AF9;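 active = every replicate reaching a set inhibition limit, whatever the replicate mean, cut at about 25% in these data; inconclusive = mean inhibition reaches that limit but some replicates miss it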;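 note: 0% = plate neutral control median and 100% = total signal loss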
Target sequence (P42568 whole entry, looked up): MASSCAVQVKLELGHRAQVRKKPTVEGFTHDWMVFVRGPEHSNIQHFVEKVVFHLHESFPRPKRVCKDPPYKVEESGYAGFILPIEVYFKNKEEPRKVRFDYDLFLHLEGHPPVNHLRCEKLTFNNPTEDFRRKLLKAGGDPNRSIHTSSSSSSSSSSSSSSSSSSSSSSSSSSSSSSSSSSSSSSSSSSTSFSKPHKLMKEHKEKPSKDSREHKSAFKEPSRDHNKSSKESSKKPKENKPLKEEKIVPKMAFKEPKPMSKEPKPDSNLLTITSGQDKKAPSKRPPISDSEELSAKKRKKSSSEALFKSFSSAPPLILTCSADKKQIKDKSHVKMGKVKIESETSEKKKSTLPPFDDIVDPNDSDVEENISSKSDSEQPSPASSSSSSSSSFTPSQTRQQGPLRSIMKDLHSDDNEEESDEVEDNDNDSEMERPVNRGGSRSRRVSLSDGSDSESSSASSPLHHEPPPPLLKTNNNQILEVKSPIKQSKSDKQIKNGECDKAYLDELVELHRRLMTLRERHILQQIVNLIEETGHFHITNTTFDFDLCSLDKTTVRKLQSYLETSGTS
DENV2 CPE rescue = DENV2-induced cell death inhibition | DENV2-infected cells, cytopathic effect rescue, plate reader | CPE inhibition, % at 9.99 µM | hit rate 1.7% among 350,000; in the data active = CPE inhibition above about 20%, passing the limit was not always enough; inconclusive = no clear call, values can overlap the other calls; tested in BHK-21 cells;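 note: 0% = median of neutral control wells and 100% = median of positive control wells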
SIRT5 block = blocks human SIRT5 desuccinylation of peptide; hit rate 1.1% among 330,000; AID 652115; Purified SirT5, succinyl-peptide AMC, trypsin-coupled fluorescence; Q9NXA8; inhibition, % at 15 µM; in the data active = inhibition above about 15%; inconclusive = no clear call, values can overlap the other calls
S100A4 inh HTS = S100A4-myosin IIA interaction inhibition. P26447. S100A4/TAMRA-MyoIIA peptide fluorescence polarization. inhibition, % at 10.7 µM. hit rate 0.14% among 360,000;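 active = mean inhibition of at least 70% across replicates, with every replicate also reaching that level; inconclusive = mean inhibition reaches 70% but some replicates fall short; inactive = mean inhibition below 70%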
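Test system – S100A4 monomer (human) · Compound – single-point compound testing · Schedule – 5 min incubation before reading · Probe or stimulus – TAMRA-labelled myosin IIA heavy-chain peptide probe, 5 nM · Benchmarks – neutral control DMSO, positive control TFP · Medium – Calcium-containing HEPES buffer, pH 7.2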
The depositor's hits bear a star; ? = inconclusive; / = not tested or not shown; ! = not active in a repeat.

SMILES	CaV13 ICDI inh	AF4-AF9 inh	DENV2 CPE rescue	SIRT5 block	S100A4 inh HTS
CCO/C=C1/C(=O)N(Cc2ccccc2)C(=O)c2ccccc21	-2	5	11	26*	-1
CO[C@H]1CN(C)C(=O)c2cc(NC(C)=O)ccc2OC[C@H](C)NC[C@@H]1C	/	-1	-4	-6	7
Cc1noc(C)c1NC(=O)N(C)C[C@@H]1OCCCC[C@H](C)Oc2ccc(N(C)C)cc2C(=O)N([C@H](C)CO)C[C@@H]1C	/	1	19	1	3
CCC(=O)Nc1ccc2c(c1)C(=O)N(C)C[C@@H](OC)[C@@H](C)CN(C(C)=O)[C@H](C)CO2	/	-4	16	-7	-3
C[C@@H]1CN([C@H](C)CO)C(=O)c2cc(NS(=O)(=O)c3ccccc3)ccc2O[C@@H](C)CCCCO[C@@H]1CN(C)Cc1ccc(Cl)c(Cl)c1	-6	0	4	15*!	-1
CCc1nc2ccc(C(=O)N(CC)CCN(C)C)cn2c1N(C)C(=O)c1cccc(OC)c1	-5	-1	26*	/	0
COc1ccc(-c2c(C)nn3c(-c4ccccc4)cc(C)nc23)cc1	-5	27*	-1	13	-1
CC(C)NC(=O)N(C)C[C@H]1Oc2ccc(NC(=O)Cc3ccccc3)cc2C(=O)N([C@H](C)CO)C[C@@H]1C	-5	-2	52*!	20*!	-1
Clc1ccccc1-c1cc2nc(NCCCn3ccnc3)ccn2n1	-5	2	32*	/	-2
CCCCN(C=O)c1c(CC)nc2ccc(C(=O)N3CCN(c4ccccc4)CC3)cn12	-7	1	-5	-4	-2
O=C(NNc1cc(N2CCCC2)nc(N2CCCC2)n1)c1ccc([N+](=O)[O-])cc1	64*	10	3	-1	-2
C[C@H](CO)N1C[C@H](C)[C@H](CN(C)C(=O)NC2CCCCC2)OCCCC[C@H](C)Oc2ccc(N(C)C)cc2C1=O	/	10	?	3	25
CCOC(=O)c1c(-c2ccccc2)csc1NC(=O)CCN1C(=O)c2ccccc2C1=O	-2	-1	9	-10	3
COc1ccc(-c2ccc3c(c2)[C@H]2[C@H](CCN2C(=O)c2ccccc2F)[C@H](CO)N3C)cc1	/	/	7	/	/
C=CCN(Cc1nc(-c2ccc(OC)cc2)no1)C(=O)c1ccc2c(c1)OCO2	-4	-2	2	17*	-16
CCC(=O)Nc1ccc2c(c1)OC[C@@H](C)N(Cc1ccccn1)C[C@@H](C)[C@@H](OC)CN(C)C2=O	/	-1	12	15*	36
CN(C)N1C(N)=C(C#N)C(c2ccccc2)C2=C1CC(C)(C)CC2=O (configuration not stated)	-18	0	46*	-2	-4
O=C(/C=C/c1ccc(Br)o1)OCc1nc2ccsc2c(=O)[nH]1	/	/	/	25*	13
O=C(Nc1ccccc1)c1ccccc1CSc1ccccc1	-5	-2	44*	/	0
CC1=Nc2ccc(C)cc2/C1=C/c1c(N)n2nc(CC(=O)N3CCOCC3)sc2nc1=O	-23	-3	5	-1	56
O=C(NCC[C@@H]1CC[C@H](NC(=O)C2CC2)[C@@H](CO)O1)c1ccc(F)cc1	/	-3	-5	0	-3
CN1[C@H](C(=O)NC2CCCCC2)[C@@H](CO)[C@@H]2Cn3c(ccc(-c4cccc(F)c4)c3=O)[C@@H]21	/	0	5	16*	4
COc1ccc(N2CCC(CNC(=S)Nc3c(C)cc(C)cc3C)C2)cc1 (configuration not stated)	-4	23	/	/	-1
COc1ccc(CCNC(=O)[C@H](C)NC(=O)N2CCn3c2nc2ccccc23)cc1OC	-3	-1	7	30*	3
C[C@H](CO)N1C[C@H](C)[C@@H](CN(C)C(=O)C2CC2)Oc2cc(C#Cc3ccccc3)ccc2S1(=O)=O	/	0	174*	0	-5
SMILES	CaV13 ICDI inh	AF4-AF9 inh	DENV2 CPE rescue	SIRT5 block	S100A4 inh HTS
CC(C)CC#Cc1ccc2c(c1)O[C@H](CN(C)C(=O)Nc1ccccc1F)[C@H](C)CN([C@H](C)CO)S2(=O)=O	/	0	32*	18*	-8
C[C@H](CO)N1C[C@H](C)[C@H](CN(C)S(=O)(=O)c2cccs2)OCc2ccccc2-c2ccccc2C1=O	/	-4	-3	6	10
COc1ccc(CC(=O)OCC(=O)NCCNC(=O)COC(=O)Cc2ccc(OC)cc2)cc1	-16	-3	61*	-1	-9
CCOC(=O)N1CCN(S(=O)(=O)c2ccc(C(=O)N(CCN(C)C)c3nc4c(C)cccc4s3)cc2)CC1	-6	2	-7	-3	-2
CC(SC(=S)N1CCCC1)C(=O)O (configuration not stated)	-4	-2	0	20*	-5
Cc1cc(C)nc(N/N=C/C2=C(O)CC(c3ccccc3)CC2=O)n1 (configuration not stated)	2	-4	32*	-2	0
CN(C)C(=O)C[C@@H]1CC[C@H]2[C@H](COc3ccc(NC(=O)C4CCCC4)cc3C(=O)N2C)O1	/	0	-4	4	-1
Cc1ccc(S(=O)(=O)Nc2ccc3c(c2)C(=O)N([C@H](C)CO)C[C@H](C)[C@@H](CN(C)Cc2ccc(Cl)c(Cl)c2)OCCCC[C@H](C)O3)cc1	/	4	0	28*	?
C[C@H](CO)N1C[C@H](C)[C@@H](CN(C)Cc2ccc(C(=O)O)cc2)Oc2ccc(N(C)C)cc2C1=O	/	-2	6	1	-18
COc1ccc(N2CCN(CC(O)COc3ccc(F)cc3)CC2)cc1 (configuration not stated)	-2	4	52*	0	6
CCNC(=O)C[C@@H]1CC[C@@H]2[C@H](COc3ccc(NC(=O)c4ccc(F)c(F)c4)cc3C(=O)N2C)O1	/	0	90*	-3	-2
C[C@H](CO)N1C[C@H](C)[C@@H](CN(C)C(=O)Nc2cccc3ccccc23)Oc2ccc(NS(=O)(=O)c3ccccc3)cc2C1=O	/	-1	0	-3	7
C[C@H](CO)N1C[C@H](C)[C@H](CN(C)C(=O)Nc2ccccc2)Oc2ncc(-c3ccc(C#N)cc3)cc2C1=O	/	-1	-1	-2	-15
